Measurements published in ChEMBL document CHEMBL3046353, “Synthesis and fungicidal activity of some 5-membered heterocyclic derivatives containing benzimidazoles” (1993).
Activity calls are given as the source filed them.

What was measured:
[1] = tested on: Schoenoplectus acutus; assay: Herbicidal activity against Schoenoplectus acutus (hardstem bulrush) under paddy conditions; format: functional, organism-based
[2] = tested on: Oryza sativa; assay: Post-emergence herbicidal activity against Oryza sativa (rice); format: functional, organism-based
[3] = tested on: Abutilon theophrasti; assay: Post-emergence herbicidal activity against Abutilon theophrasti (velvetleaf); format: functional, organism-based
[4] = tested on: Avena sativa; assay: Pre-emergence herbicidal activity against Avena sativa; format: functional, organism-based
[5] = tested on: Echinochloa crus-galli; assay: Pre-emergence herbicidal activity against Echinochloa crus-galli (barnyard grass); format: functional, organism-based
[6] = tested on: Abutilon theophrasti; assay: Pre-emergence herbicidal activity against Abutilon theophrasti (velvetleaf); format: functional, organism-based
[7] = tested on: Sagittaria latifolia; assay: Post-emergence herbicidal activity against Sagittaria latifolia (broadleaf arrowhead); format: functional, organism-based
[8] = tested on: Convolvulaceae; assay: Herbicidal activity against Convolvulaceae (morning glory family) under paddy conditions; format: functional, organism-based
[9] = tested on: Culex pipiens pallens; assay: Insecticidal activity against Culex pipiens pallens (mosquito) at 3 to 5 ppm; format: functional, organism-based
[10] = tested on: Helminthosporium; assay: Fungicidal activity against Helminthosporium oryzae at 500 ppm after 7 days by poisoned food technique; format: functional; details: 168 h, read-out: GI
How it was run: (§1)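 Cultures kept on potato dextrose agar. Each compound, dissolved in acetone, was added to potato dextrose agar at a final 500 ppm (w/v) (poisoned food technique). A disc cut from the periphery of a seven-day-old culture was inoculated onto each set. Control sets held potato dextrose agar only. The read-out is percentage inhibition of fungal growth relative to control.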

[11] = tested on: Tetranychus cinnabarinus; assay: Insecticidal activity against Tetranychus cinnabarinus (carmine spider mite); format: functional, organism-based
[12] = tested on: Avena sativa; assay: Herbicidal activity against Avena sativa under paddy conditions; format: functional, organism-based
[13] = tested on: Convolvulaceae; assay: Post-emergence herbicidal activity against Convolvulaceae (morning glory family); format: functional, organism-based
[14] = tested on: Oryza sativa; assay: Herbicidal activity against Oryza sativa (rice) under paddy conditions; format: functional, organism-based
[15] = tested on: Spodoptera litura; assay: Insecticidal activity against Spodoptera litura; format: functional, organism-based
[16] = tested on: Sagittaria latifolia; assay: Pre-emergence herbicidal activity against Sagittaria latifolia (broadleaf arrowhead); format: functional, organism-based
[17] = tested on: Oryza sativa; assay: Pre-emergence herbicidal activity against Oryza sativa (rice); format: functional, organism-based
[18] = tested on: Schoenoplectus acutus; assay: Post-emergence herbicidal activity against Schoenoplectus acutus (hardstem bulrush); format: functional, organism-based
[19] = tested on: Schoenoplectus acutus; assay: Pre-emergence herbicidal activity against Schoenoplectus acutus (hardstem bulrush); format: functional, organism-based
[20] = tested on: Rhizoctonia solani; assay: Fungicidal activity against Rhizoctonia solani at 500 ppm after 7 days by poisoned food technique; format: functional; details: 168 h, read-out: GI; how it was run: as §1
[21] = tested on: Echinochloa crus-galli; assay: Herbicidal activity against Echinochloa crus-galli (barnyard grass) under paddy conditions; format: functional, organism-based
[22] = tested on: Sagittaria latifolia; assay: Herbicidal activity against Sagittaria latifolia (broadleaf arrowhead) under paddy conditions; format: functional, organism-based
[23] = tested on: Musca domestica; assay: Insecticidal activity against Musca domestica (house fly); format: functional, organism-based
[24] = tested on: Convolvulaceae; assay: Pre-emergence herbicidal activity against Convolvulaceae (morning glory family); format: functional, organism-based
[25] = tested on: Avena sativa; assay: Post-emergence herbicidal activity against Avena sativa; format: functional, organism-based
[26] = tested on: Echinochloa crus-galli; assay: Post-emergence herbicidal activity against Echinochloa crus-galli (barnyard grass); format: functional, organism-based

Cc1ccc2[nH]c(CSc3nnc(-c4ccc(Cl)cc4)o3)nc2c1
inactive: Activity [1] | Activity [2] | Activity [3] | Activity [4] | Activity [5] | Activity [6] | Activity [7] | Activity [8] | Activity [11] | Activity [12] | Activity [13] | Activity [14] | Activity [15] | Activity [16] | Activity [17] | Activity [18] | Activity [19] | Activity [21] | Activity [22] | Activity [23] | Activity [24] | Activity [25] | Activity [26]
100%: inhibition of growth at 500 ppm [10] | inhibition of growth at 500 ppm [20]
active: Activity [9]

Cc1ccc2[nH]c(CSc3nnc(-c4cccc(Cl)c4)s3)nc2c1
active: Activity [9]
inactive: Activity [1] | Activity [2] | Activity [3] | Activity [4] | Activity [5] | Activity [6] | Activity [7] | Activity [8] | Activity [11] | Activity [12] | Activity [13] | Activity [14] | Activity [15] | Activity [16] | Activity [17] | Activity [18] | Activity [19] | Activity [21] | Activity [22] | Activity [23] | Activity [24] | Activity [25] | Activity [26]
60.4%: inhibition of growth at 500 ppm [20]
81.2%: inhibition of growth at 500 ppm [10]

Nn1c(SCc2nc3ccccc3[nH]2)nnc1-c1ccccc1Cl
39.8%: inhibition of growth at 500 ppm [20]
inactive: Activity [1] | Activity [2] | Activity [3] | Activity [4] | Activity [5] | Activity [6] | Activity [7] | Activity [8] | Activity [11] | Activity [12] | Activity [13] | Activity [14] | Activity [15] | Activity [16] | Activity [17] | Activity [18] | Activity [19] | Activity [21] | Activity [22] | Activity [23] | Activity [24] | Activity [25] | Activity [26]
52.3%: inhibition of growth at 500 ppm [10]
active: Activity [9]

Clc1ccccc1-c1nnc(SCc2nc3ccccc3[nH]2)o1
56.2%: inhibition of growth at 500 ppm [20]
active: Activity [9]
75%: inhibition of growth at 500 ppm [10]
inactive: Activity [1] | Activity [2] | Activity [3] | Activity [4] | Activity [5] | Activity [6] | Activity [7] | Activity [8] | Activity [11] | Activity [12] | Activity [13] | Activity [14] | Activity [15] | Activity [16] | Activity [17] | Activity [18] | Activity [19] | Activity [21] | Activity [22] | Activity [23] | Activity [24] | Activity [25] | Activity [26]

Clc1ccc(-c2nnc(SCc3nc4ccccc4[nH]3)s2)cc1
inactive: Activity [1] | Activity [2] | Activity [3] | Activity [4] | Activity [5] | Activity [6] | Activity [7] | Activity [8] | Activity [11] | Activity [12] | Activity [13] | Activity [14] | Activity [15] | Activity [16] | Activity [17] | Activity [18] | Activity [19] | Activity [21] | Activity [22] | Activity [23] | Activity [24] | Activity [25] | Activity [26]
52.5%: inhibition of growth at 500 ppm [10]
active: Activity [9]
39%: inhibition of growth at 500 ppm [20]

Nn1c(SCc2nc3ccccc3[nH]2)nnc1-c1ccncc1
29.3%: inhibition of growth at 500 ppm [20]
30%: inhibition of growth at 500 ppm [10]
active: Activity [9]
inactive: Activity [1] | Activity [2] | Activity [3] | Activity [4] | Activity [5] | Activity [6] | Activity [7] | Activity [8] | Activity [11] | Activity [12] | Activity [13] | Activity [14] | Activity [15] | Activity [16] | Activity [17] | Activity [18] | Activity [19] | Activity [21] | Activity [22] | Activity [23] | Activity [24] | Activity [25] | Activity [26]

Cc1ccc2[nH]c(CSc3nnc(-c4ccccc4)s3)nc2c1
64.5%: inhibition of growth at 500 ppm [20]
71.3%: inhibition of growth at 500 ppm [10]
active: Activity [9]
inactive: Activity [1] | Activity [2] | Activity [3] | Activity [4] | Activity [5] | Activity [6] | Activity [7] | Activity [8] | Activity [11] | Activity [12] | Activity [13] | Activity [14] | Activity [15] | Activity [16] | Activity [17] | Activity [18] | Activity [19] | Activity [21] | Activity [22] | Activity [23] | Activity [24] | Activity [25] | Activity [26]

Clc1ccc(-c2nnc(SCc3nc4ccccc4[nH]3)o2)cc1
active: Activity [9]
inactive: Activity [1] | Activity [2] | Activity [3] | Activity [4] | Activity [5] | Activity [6] | Activity [7] | Activity [8] | Activity [11] | Activity [12] | Activity [13] | Activity [14] | Activity [15] | Activity [16] | Activity [17] | Activity [18] | Activity [19] | Activity [21] | Activity [22] | Activity [23] | Activity [24] | Activity [25] | Activity [26]
21.2%: inhibition of growth at 500 ppm [20]
39.7%: inhibition of growth at 500 ppm [10]
